From PMC3224645 (Purinergic Signalling, 2011)

Tests used:
[1] = tested on: N1S1 (rat hepatocellular carcinoma) cells; assay: [3H]-thymidine incorporation proliferation assay, N1S1; assay type: cell-based
Procedure, shortened: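 N1S1 rat hepatoma cells, not serum-starved, were assayed in growth medium (RPMI 1640, 10% FBS, 2 mM L-glutamine, penicillin/streptomycin) at 1.5 × 10^4 cells/ml. […] Assays ran 24 h, or 48 h for experiments with EHNA (10 μM). [3H]-thymidine (1 μCi) was pulsed for the last 18 h, then cells were harvested and scintillation-counted.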

hA3R [2] = target: T1, hA3R (Homo sapiens, UniProt P0DMS8); assay: cAMP accumulation assay; assay type: cell-based
T1 sequence (P0DMS8 1-318): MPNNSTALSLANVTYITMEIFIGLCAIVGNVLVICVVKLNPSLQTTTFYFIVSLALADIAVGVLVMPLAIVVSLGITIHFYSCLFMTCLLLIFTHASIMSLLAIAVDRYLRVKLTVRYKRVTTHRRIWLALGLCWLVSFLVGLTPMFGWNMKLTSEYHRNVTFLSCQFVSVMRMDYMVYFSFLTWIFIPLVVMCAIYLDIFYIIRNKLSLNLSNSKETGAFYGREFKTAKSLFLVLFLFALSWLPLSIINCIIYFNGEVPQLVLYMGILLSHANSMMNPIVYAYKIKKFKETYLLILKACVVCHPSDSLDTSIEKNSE

[3] = tested on: LNCaP (human prostate carcinoma) cells; assay: [3H]-thymidine incorporation proliferation assay, LNCaP; assay type: cell-based; conditions: for effect on LNCaP proliferation: 24 h
Procedure, shortened: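 LNCaP cells were kept in RPMI 1640 with 10% FBS, then serum-starved for 18 h and assayed as monolayers in RPMI with 1% FBS at 1.5 × 10^4 cells/ml. […] Assays ran 24 h, or 48 h for experiments with EHNA (10 μM). [3H]-thymidine (1 μCi) was added for the last 18 h, then cells were harvested and counted. Three experiments in triplicate.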

[4] = tested on: breast cancer cell lines lacking A3R mRNA; conditions: concentrations between 10 and 100 μM (500 μM for adenosine); cited from earlier work
rat A3R = target: T2, rat A3R (Rattus norvegicus, UniProt P28647); assay: Radioligand binding, [125I]-AB-MECA displacement on RBL-2H3 cell membranes
T2 sequence (P28647 1-320): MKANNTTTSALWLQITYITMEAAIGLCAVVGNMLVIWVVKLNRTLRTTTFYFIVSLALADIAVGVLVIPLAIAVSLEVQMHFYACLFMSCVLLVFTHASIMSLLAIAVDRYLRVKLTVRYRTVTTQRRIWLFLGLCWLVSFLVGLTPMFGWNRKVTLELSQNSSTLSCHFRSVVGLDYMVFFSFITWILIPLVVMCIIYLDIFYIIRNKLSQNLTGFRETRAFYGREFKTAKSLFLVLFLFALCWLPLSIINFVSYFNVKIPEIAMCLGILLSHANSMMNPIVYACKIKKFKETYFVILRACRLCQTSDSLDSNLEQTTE

[5] = in the first 4 h, mostly in metabolized form; cited from earlier work
HL-60 = conditions: 30 μM, in the presence of MRS1523 (10 μM) or MRS1220 (5 μM); cited from earlier work
MOLT-4 = conditions: 30 μM, in the presence of MRS1523 (10 μM) or MRS1220 (5 μM); cited from earlier work
[6] = phase I clinical studies; cited from earlier work
hA3R [7] = target: T1, hA3R; conditions: cited from earlier work
LNCaP cells = assay: LNCaP proliferation with IPA in the presence of A3R antagonist MRS1523; assay type: cell-based, human

## CCCCCC[C@@H]([C@@H](C)O)n1cnc2c(N)ncnc21 (racemic) [EHNA]
[1]; EHNA 10 μM alone, without adenosine
  basal growth inhibition of N1S1 cells: 22%

## Nc1ncnc2c1ncn2[C@@H]1O[C@H](CO)[C@@H](O)[C@H]1O [1a, Adenosine]
[1]; 25 μM
  effect on N1S1 proliferation: only a modest effect
[1]; adenosine 25 μM + EHNA 10 μM
  effect on N1S1 proliferation in the presence of EHNA: almost full growth inhibition
hA3R [2]; agonist 10 μM + ADA 0.8 IU/ml
  effect of ADA on the agonist's inhibition of cAMP production: abolished the effect
hA3R [2]; agonist at 10 μM
  inhibition of forskolin-stimulated cAMP production: inhibited cAMP production to a similar extent
[3]; 25 μM
  effect on LNCaP proliferation: no effect
[3]; adenosine 25 μM + EHNA 10 μM, data not shown
  effect of EHNA on the adenosine effect in LNCaP: did not increase the adenosine effect
[4]
  antiproliferative effect on breast cancer cell lines lacking A3R mRNA: had antiproliferative effects

## CC(C)=CCNc1ncnc2c1ncn2[C@@H]1O[C@H](CO)[C@@H](O)[C@H]1O [1b, N^6-(2-isopentenyl)-adenosine]
Rat A3R
  Ki: 4.69 ± 0.2 µM
[5]
  fraction excreted in urine: more than 50%

## Nc1nc(Cl)nc2c1ncn2[C@@H]1O[C@H](CO)[C@@H](O)[C@H]1O [2-chloro-adenosine]
[4]
  antiproliferative effect on breast cancer cell lines lacking A3R mRNA: had antiproliferative effects

## Nc1ncnc2c1ncn2[C@@H]1O[C@H](CO)C[C@H]1O [3′-deoxyadenosine]
[4]
  antiproliferative effect on breast cancer cell lines lacking A3R mRNA: had antiproliferative effects

## CNC(=O)[C@H]1O[C@@H](n2cnc3c(NCc4cccc(I)c4)nc(Cl)nc32)[C@H](O)[C@@H]1O [Cl-IB-MECA, 2-chloro-N ^6-(3-iodobenzyl)adenosine-5′-N-methylcarboxamide]
HL-60
  growth of HL-60: inhibited growth
[1]; 0.01–10 μM, 24 h
  effect on N1S1 proliferation: inhibited proliferation
[3]; 0.01–10 μM
  effect on LNCaP proliferation: inhibited proliferation
MOLT-4
  growth of MOLT-4: inhibited growth
[4]
  antiproliferative effect on breast cancer cell lines lacking A3R mRNA: had antiproliferative effects

## CNC(=O)[C@H]1O[C@@H](n2cnc3c(NCc4cccc(I)c4)ncnc32)[C@H](O)[C@@H]1O [IB-MECA]
[6]
  tolerability: tolerated very well
[4]
  antiproliferative effect on breast cancer cell lines lacking A3R mRNA: had antiproliferative effects

## CCCOC(=O)c1c(-c2ccccc2)nc(CC)c(C(=O)SCC)c1CCC [MRS1523]
hA3R [7]
  affinity for the hA3R compared to IPA: approximately sixfold higher
LNCaP cells; IPA 1 μM, MRS1523 0.01–1 μM
  blockade of the antiproliferative effect of IPA on LNCaP: small, although still significant at higher concentrations
LNCaP cells; IPA 10 μM, MRS1523 0.01–1 μM
  blockade of the antiproliferative effect of IPA on LNCaP: no effect
LNCaP cells; MRS1523 0.1 and 1 μM, IPA 0.01 and 0.1 μM
  blockade of the antiproliferative effect of IPA on LNCaP: prevented the antiproliferative effect

## COc1ccccc1NC(=O)Nc1nc(-c2cccnc2)nc2ccccc12 [VUF5574]
hA3R [2]; agonists 10 μM, VUF5574 1 μM or 10 μM
  inhibition by the antagonist of cAMP modulation by adenosine, IPA and Cl-IB-MECA: largely and significantly inhibited
